For assay [1], the target named is T1, Estrogen receptor (Homo sapiens) (UniProt P03372).
T1 sequence (whole entry): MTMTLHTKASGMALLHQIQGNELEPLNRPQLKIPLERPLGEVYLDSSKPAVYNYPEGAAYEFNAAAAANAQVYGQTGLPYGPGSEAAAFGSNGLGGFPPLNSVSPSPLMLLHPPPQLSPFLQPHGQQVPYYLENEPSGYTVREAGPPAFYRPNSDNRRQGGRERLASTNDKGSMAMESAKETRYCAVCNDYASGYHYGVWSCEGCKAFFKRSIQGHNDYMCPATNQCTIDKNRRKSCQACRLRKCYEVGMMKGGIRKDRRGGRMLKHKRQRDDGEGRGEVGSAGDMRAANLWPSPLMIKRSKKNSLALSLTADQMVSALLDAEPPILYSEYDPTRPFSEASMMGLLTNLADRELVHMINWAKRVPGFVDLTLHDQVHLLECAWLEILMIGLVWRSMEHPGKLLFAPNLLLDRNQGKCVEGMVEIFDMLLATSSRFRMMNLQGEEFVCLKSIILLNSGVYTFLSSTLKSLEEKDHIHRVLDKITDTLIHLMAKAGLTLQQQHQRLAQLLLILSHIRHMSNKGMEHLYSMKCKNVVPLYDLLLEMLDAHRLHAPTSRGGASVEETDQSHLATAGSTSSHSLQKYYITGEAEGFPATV
The experiment in a line: Induction of ERalpha degradation in human T47D cells assessed as decrease in ERalpha protein expression incubated for 24 hrs by Western blotting analysis. Format: cell-based. Put shortly: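 T47D cells were treated with increasing doses for 24 h. Lysates were western blotted with rabbit anti-ERα, and actin served as the loading control. DC50 was read from the dose series.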
(In general: A western blot detects proteins with antibodies after separation by electrophoresis.)

Another assay relates to Mus musculus. Kind of assay: Induction of ERalpha degradation in CD1 mouse xenografted with human MCF7 cells assessed as reduction in ERalpha level at 10 mg/kg, sc measured after 3 days by Western blotting analysis. Type of assay: functional, organism-based. The note with it: time 3.0 day.
Assay [2] concerns the target T2, Estrogen receptor (Homo sapiens, UniProt P03372).
T2 sequence (P03372 whole entry): T1 sequence (whole entry)
The experiment in a line: Induction of ERalpha degradation in human MCF7 cells assessed as decrease in ERalpha protein expression incubated for 48 hrs in presence of VHL298 by Western blotting analysis. Type of assay: cell-based. The gist of the method:
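MCF7 in-cell western for ERα normalized to tubulin after dose titration co-treated with VHL298 at 5 μM, 48 h total treatment before collection.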

In assay [3] the target is T2, Estrogen receptor. Kind of assay: Induction of ERalpha degradation in human MCF7 cells assessed as decrease in ERalpha protein expression preincubated for 2 hrs followed by compound washout and measured after 22 hrs by Western blotting analysis. Format: cell-based. The gist of the method:
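MCF7 in-cell western: 2 h compound treatment, washout, cells collected 22 h later, compared with continuous 24 h treatment; ERα normalized to tubulin.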

Another assay concerns T47D. The experiment in a line: Antiproliferative activity against human T47D cells assessed as growth inhibition incubated for 7 days by CellTiter-Glo assay. The conditions noted are these: 168 h, time 7 day. Type of assay: functional. Put shortly:
(§1)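 Breast lines from ATCC, maintained in ATCC-specified media, treated with increasing compound doses in full-serum (complete) media for 7 days. Relative cell number measured by CellTiter-Glo ATP read-out.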
Background: ATP-based viability assays read luminescence as a measure of living cells.

Assay [4] concerns the target T1, Estrogen receptor (Homo sapiens). The experiment in a line: Induction of ERalpha degradation in human MCF7 cells assessed as reduction in ERalpha expression at 1 uM after 2 hrs by Western blotting analysis. Format: cell-based. The gist of the method: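 MCF7 cells in hormone-deprived media (agonist mode) or full-serum media (antagonist mode) were treated with 1 μM compound over a 48 h time course. Cells were lysed and ERα was detected by western blot, with tubulin as the normalizer.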

Assay [5] concerns the target Estrogen receptor (Homo sapiens, UniProt P03372, Y537S). Kind of assay: Binding affinity to ERalpha Y537S mutant (unknown origin) expressed in Escherichia coli preincubated for 15 mins followed by ligand addition and measured after 1 hr by fluorescent polarization assay. Put shortly: (§2)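 ERα LBD (aa 307–554), WT or D538G, S463P, Y537S, with N-terminal Avi-Tev-His tag, expressed in E. coli T7 Express (20 °C, 12 h, IPTG). Purified by Ni-NTA then size exclusion. Compound preincubated with protein 15 min, fluorescent ligand added, 1 h at room temperature. FP read ex 485/em 535 nm; duplicate runs averaged.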

Assay [6] deals with MCF7. The experiment in a line: Antitumor activity against human MCF7 cells xenografted in CD1 mouse assessed as tumor growth inhibition at 10 mg/kg, sc administered once daily for 28 days by caliper method. Format: functional. The conditions noted are these: 672 h, time 28 day, read-out: TGI. The gist of the method:
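Mice implanted with 17β-estradiol pellets (0.18 mg) 2 days before sc right-flank inoculation of 10×10^6 MCF-7 cells in PBS/Matrigel (50:50). Randomized at mean tumor 165 mm³, 8 per group. Dosed 10 mg/kg sc qd; fulvestrant reference 3 mg/mouse sc weekly. Caliper measurements twice weekly, V = 0.5a×b². TGI from medians. Body weight recorded before each dosing.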
(In general: In xenograft studies the graft and the host belong to different species.)

For assay [7], the target named is T2, Estrogen receptor. Kind of assay: (§3) Antagonist activity at ERalpha in human MCF7 cells assessed as reduction in PGR gene expression incubated for 24 hrs by qPCR analysis. Type of assay: cell-based. The gist of the method:
(§4)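 MCF7 cells in complete media, incubated 72 h, then dosed in a 6-point series (0.5% DMSO final) for 24 h at 37 °C. RNA extracted, cDNA made, TaqMan qPCR for progesterone receptor normalized to TBP. Comparative CT (ΔΔCT) used for dose-response curves.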

In assay [8] the target is T1, Estrogen receptor (Homo sapiens). The description is as §3. The note with it: filed as antagonist. Format: cell-based. The gist of the method: as §4
In assay [9] the test system is MCF7. The experiment in a line: Antiproliferative activity against human MCF7 cells assessed as growth inhibition incubated for 7 days by CellTiter-Glo assay. Type of assay: functional. The note with it: MCF7, 168 h, time 7 day. The gist of the method: as §1
In assay [10] the target is Estrogen receptor (Homo sapiens, UniProt P03372, S463P). The experiment in a line: Binding affinity to ERalpha S463P mutant (unknown origin) expressed in Escherichia coli preincubated for 15 mins followed by ligand addition and measured after 1 hr by fluorescent polarization assay. The gist of the method:
as §2

The source of these data is ChEMBL document CHEMBL4831478, “Bispecific Estrogen Receptor α Degraders Incorporating Novel Binders Identified Using DNA-Encoded Chemical Library Screening” (J Med Chem, 2021).

Calls of active or inactive are those of the source. The rule behind the calls is not given here.

Sequence of Estrogen receptor (Homo sapiens, UniProt P03372, S463P) (P03372 whole entry S463P): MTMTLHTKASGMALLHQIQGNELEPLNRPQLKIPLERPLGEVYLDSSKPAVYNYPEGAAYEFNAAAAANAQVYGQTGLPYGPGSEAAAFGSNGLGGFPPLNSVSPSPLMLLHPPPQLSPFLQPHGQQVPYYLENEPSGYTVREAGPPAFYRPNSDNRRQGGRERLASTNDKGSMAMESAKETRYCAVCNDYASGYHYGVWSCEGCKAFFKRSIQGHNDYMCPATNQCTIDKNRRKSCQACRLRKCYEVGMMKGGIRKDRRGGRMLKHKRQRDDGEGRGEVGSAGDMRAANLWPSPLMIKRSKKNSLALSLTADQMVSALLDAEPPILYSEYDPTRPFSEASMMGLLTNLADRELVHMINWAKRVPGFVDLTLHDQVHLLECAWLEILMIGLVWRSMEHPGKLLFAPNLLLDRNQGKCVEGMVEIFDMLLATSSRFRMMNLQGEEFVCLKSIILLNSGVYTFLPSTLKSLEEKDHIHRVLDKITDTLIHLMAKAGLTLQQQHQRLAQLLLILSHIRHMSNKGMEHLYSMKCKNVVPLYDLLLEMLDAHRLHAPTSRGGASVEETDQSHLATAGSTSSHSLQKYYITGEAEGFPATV
Sequence of Estrogen receptor (Homo sapiens, UniProt P03372, Y537S) (P03372 whole entry Y537S, the tested form may be a part): as the sequence (P03372 whole entry S463P) above, with P463S, Y537S counted along it

Turning to `Cc1ncsc1-c1ccc([C@@H](C)NC(=O)[C@@H]2C[C@@H](O)CN2C(=O)[C@H](NC(=O)COCCOCc2cn(CCOc3ccc(N(Cc4cccc(O)c4Cl)CC4(c5ccccc5F)CCCC4)cc3)nn2)C(C)(C)C)cc1`, the result (in assay [1]; in the assay with Mus musculus; in assay [4]) was Active. The values for the DC50 at Estrogen receptor [2] and on Estrogen receptor [3] were 14 nM and 37 nM, respectively. Also, the GI50 with T47D was 171 nM; with MCF7 [9] it was 13.8 nM. The IC50 on Estrogen receptor [5] worked out at 419 nM; at Estrogen receptor [10] it was 203 nM. Also, the inhibition in vivo at 10 mg/kg in the assay with MCF7 [6] was 30.8%. Besides, the EC50 at Estrogen receptor [7] amounted to 27 nM. The Activity result in [8] is “Dose-Dependent Effect”.

The term DC50 denotes the concentration at which degradation of the target reaches its halfway point. Usually GI50 stands for the concentration at which growth is held to half of that of the control. What is called IC50 is the concentration at which inhibition is half-maximal. A lower IC50 goes with inhibition by little substance. By EC50 is commonly meant the concentration giving half of the maximal effect.
